Laboratory results reported in ChEMBL document CHEMBL5724801, “EUbOPEN Chemogenomics Library - Multiplex” (2024).
Several values for one entry are separate records, joined by “and”; a condition that tells them apart may be missing. Equal entries are not always repeated.

Test system: HEK-293T
Assay: Multiplex assay against HEK293T
Type: toxicity, cell-based
Settings: human
Procedure, shortened: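 Live cells carried four stains from seeding: Hoechst33342, BioTracker Green Microtubule Cytoskeleton Dye, MitoTracker Red and Annexin V Alexa Fluor 680. They were imaged on a CQ1 microscope at 37°C and 5% CO2 after compound addition. Using CellPathfinder machine-learning gating, cells were split into Hoechst high-intensity objects or normal cells, normal cells into healthy, pyknosed or fragmented nuclei, and pyknosed cells into mitotic or apoptotic; tubulin, mitochondrial-mass and membrane-permeability phenotypes are per cents of healthy-nucleus cells.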

[1] = 12 h, 1 µM, compound concentration 1 uM
[2] = 12 h, 10 µM, compound concentration 10 uM
[3] = 24 h, 1 µM, compound concentration 1 uM
[4] = 24 h, 10 µM, compound concentration 10 uM
[5] = 48 h, 1 µM, compound concentration 1 uM
[6] = 48 h, 10 µM, compound concentration 10 uM

COc1cc(N2CCN(C)CC2)ccc1Nc1nccc(-c2cn(C)c3cnccc23)n1
Population Apoptotic (%) [1]: 10.14% and 10.53% | Population Fragmented Nuclei (%) [1]: 3.23% and 1.83% | Population Hoechst High Intensity Objects (%) [1]: 0% | Population Membrane Permeable-Phenotype (%) [1]: 0% | Population Mitotic Cells (%) [1]: 89.86% and 89.47% | Population Normal (%) [1]: 100% | Population Pyknosed Nuclei (%) [1]: 31.8% and 87.16% | Population Apoptotic (%) [2]: 19.35% and 16.13% | Population Fragmented Nuclei (%) [2]: 1.59% and 4.51% | Population Hoechst High Intensity Objects (%) [2]: 0% | Population Membrane Permeable-Phenotype (%) [2]: 0.4% and 2.94% | Population Mitotic Cells (%) [2]: 80.65% and 83.87% | Population Normal (%) [2]: 100% | Total Cell Count [2]: 314 and 133 | Population Apoptotic (%) [3]: 19.27% and 15.66% | Population Fragmented Nuclei (%) [3]: 1.54% and 3.91% | Population Healthy Nuclei (%) [3]: 81.64% and 31.25% | Population Hoechst High Intensity Objects (%) [3]: 0% | Population Membrane Permeable-Phenotype (%) [3]: 1.13% and 2.5% | Population Mitochondria Different-Phenotype (%) [3]: 11.15% and 10% | Population Mitotic Cells (%) [3]: 80.73% and 84.34% | Population Normal (%) [3]: 100% | Population Tubulin-Different-Phenotype (%) [3]: 12.1% and 5% | Population Apoptotic (%) [4]: 27.27% and 28.81% | Population Fragmented Nuclei (%) [4]: 2.49% and 1.67% | Population Healthy Nuclei (%) [4]: 87.23% and 49.17% | Population Hoechst High Intensity Objects (%) [4]: 0% | Population Membrane Permeable-Phenotype (%) [4]: 1.07% and 6.78% | Population Mitochondria Different-Phenotype (%) [4]: 7.5% and 3.39% | Population Mitotic Cells (%) [4]: 72.73% and 71.19% | Population Normal (%) [4]: 100% | Population Tubulin-Different-Phenotype (%) [4]: 26.07% and 10.17% | Total Cell Count [4]: 321 and 120 | Population Apoptotic (%) [5]: 7.58% and 13.11% | Population Fragmented Nuclei (%) [5]: 2.6% and 3.77% | Population Healthy Nuclei (%) [5]: 85.55% and 57.86% | Population Hoechst High Intensity Objects (%) [5]: 0.09% and 0.62% | Population Membrane Permeable-Phenotype (%) [5]: 3.57% and 0% | Population Mitochondria Different-Phenotype (%) [5]: 18.99% and 33.7% | Population Mitotic Cells (%) [5]: 92.42% and 86.89% | Population Normal (%) [5]: 99.91% and 99.38% | Population Apoptotic (%) [6]: 20% and 25% | Population Fragmented Nuclei (%) [6]: 4.38% and 4.51% | Population Healthy Nuclei (%) [6]: 87.29% and 74.44% | Population Hoechst High Intensity Objects (%) [6]: 0% | Population Membrane Permeable-Phenotype (%) [6]: 2.86% and 0% | Population Mitochondria Different-Phenotype (%) [6]: 21.24% and 29.29% | Population Mitotic Cells (%) [6]: 80% and 75% | Population Normal (%) [6]: 100% | Population Pyknosed Nuclei (%) [6]: 8.33% and 21.05%

Cc1cnc(-c2cc(N3CCN(C(=O)CCS(C)(=O)=O)CC3)ncc2Cl)c(C)c1
Population Apoptotic (%) [1]: 29% and 42% | Population Fragmented Nuclei (%) [1]: 6% | Population Healthy Nuclei (%) [1]: 76% and 75% | Population Hoechst High Intensity Objects (%) [1]: 4% and 9% | Population Membrane Permeable-Phenotype (%) [1]: 0% | Population Mitochondria Different-Phenotype (%) [1]: 50% and 69% | Population Mitotic Cells (%) [1]: 70% and 57% | Population Normal (%) [1]: 95% and 90% | Population Pyknosed Nuclei (%) [1]: 16% and 17% | Population Tubulin-Different-Phenotype (%) [1]: 33% and 24% | Total Cell Count [1]: 276 and 294 | Population Apoptotic (%) [2]: 42% and 45% | Population Fragmented Nuclei (%) [2]: 7% | Population Healthy Nuclei (%) [2]: 82% and 75% | Population Hoechst High Intensity Objects (%) [2]: 10% and 7% | Population Membrane Permeable-Phenotype (%) [2]: 0% | Population Mitochondria Different-Phenotype (%) [2]: 47% and 70% | Population Mitotic Cells (%) [2]: 57% and 54% | Population Normal (%) [2]: 89% and 92% | Population Pyknosed Nuclei (%) [2]: 10% and 17% | Population Tubulin-Different-Phenotype (%) [2]: 40% and 39% | Total Cell Count [2]: 409 and 288 | Population Apoptotic (%) [3]: 36% and 40% | Population Fragmented Nuclei (%) [3]: 8% and 7% | Population Healthy Nuclei (%) [3]: 78% and 83% | Population Hoechst High Intensity Objects (%) [3]: 2% and 6% | Population Membrane Permeable-Phenotype (%) [3]: 1% and 0% | Population Mitochondria Different-Phenotype (%) [3]: 30% and 36% | Population Mitotic Cells (%) [3]: 63% and 60% | Population Normal (%) [3]: 97% and 93% | Population Pyknosed Nuclei (%) [3]: 12% and 9% | Population Tubulin-Different-Phenotype (%) [3]: 21% and 13% | Total Cell Count [3]: 368 and 413 | Population Apoptotic (%) [4]: 33% and 51% | Population Fragmented Nuclei (%) [4]: 15% and 7% | Population Healthy Nuclei (%) [4]: 76% and 80% | Population Hoechst High Intensity Objects (%) [4]: 5% | Population Membrane Permeable-Phenotype (%) [4]: 0% | Population Mitochondria Different-Phenotype (%) [4]: 29% and 47% | Population Mitotic Cells (%) [4]: 66% and 48% | Population Normal (%) [4]: 94% | Population Pyknosed Nuclei (%) [4]: 8% and 12% | Population Tubulin-Different-Phenotype (%) [4]: 31% and 22% | Total Cell Count [4]: 550 and 392 | Population Apoptotic (%) [5]: 27% and 34% | Population Fragmented Nuclei (%) [5]: 17% and 14% | Population Healthy Nuclei (%) [5]: 76% and 78% | Population Hoechst High Intensity Objects (%) [5]: 1% and 2% | Population Membrane Permeable-Phenotype (%) [5]: 1% and 0% | Population Mitochondria Different-Phenotype (%) [5]: 17% and 22% | Population Mitotic Cells (%) [5]: 72% and 65% | Population Normal (%) [5]: 98% and 97% | Population Pyknosed Nuclei (%) [5]: 6% | Population Tubulin-Different-Phenotype (%) [5]: 10% and 6% | Total Cell Count [5]: 718 and 595 | Population Apoptotic (%) [6]: 25% and 36% | Population Fragmented Nuclei (%) [6]: 14% | Population Healthy Nuclei (%) [6]: 78% and 77% | Population Hoechst High Intensity Objects (%) [6]: 4% and 3% | Population Membrane Permeable-Phenotype (%) [6]: 0% | Population Mitochondria Different-Phenotype (%) [6]: 23% and 32% | Population Mitotic Cells (%) [6]: 74% and 63% | Population Normal (%) [6]: 95% and 96% | Population Pyknosed Nuclei (%) [6]: 7% and 8% | Population Tubulin-Different-Phenotype (%) [6]: 17% and 15% | Total Cell Count [6]: 753 and 576

COc1cc(NC(=O)CCN2CCC(OC(=O)Nc3ccccc3-c3ccccc3)CC2)c(Cl)cc1CNC[C@H](O)c1ccc(O)c2[nH]c(=O)ccc12 [BATEFENTEROL]
Population Apoptotic (%) [1]: 42% and 47% | Population Fragmented Nuclei (%) [1]: 4% and 3% | Population Healthy Nuclei (%) [1]: 81% and 78% | Population Hoechst High Intensity Objects (%) [1]: 7% and 8% | Population Membrane Permeable-Phenotype (%) [1]: 0% | Population Mitochondria Different-Phenotype (%) [1]: 65% and 84% | Population Mitotic Cells (%) [1]: 57% and 52% | Population Normal (%) [1]: 92% and 91% | Population Pyknosed Nuclei (%) [1]: 14% and 17% | Population Tubulin-Different-Phenotype (%) [1]: 44% and 41% | Total Cell Count [1]: 420 and 285 | Population Apoptotic (%) [2]: 100% and 52% | Population Hoechst High Intensity Objects (%) [2]: 31% and 11% | Population Membrane Permeable-Phenotype (%) [2]: 0% and 1% | Population Normal (%) [2]: 68% and 88% | Population Pyknosed Nuclei (%) [2]: 9% and 22% | Population Apoptotic (%) [3]: 44% and 41% | Population Fragmented Nuclei (%) [3]: 9% and 7% | Population Healthy Nuclei (%) [3]: 77% and 82% | Population Hoechst High Intensity Objects (%) [3]: 5% and 8% | Population Membrane Permeable-Phenotype (%) [3]: 0% | Population Mitochondria Different-Phenotype (%) [3]: 59% and 65% | Population Mitotic Cells (%) [3]: 55% and 58% | Population Normal (%) [3]: 94% and 91% | Population Pyknosed Nuclei (%) [3]: 12% and 9% | Population Tubulin-Different-Phenotype (%) [3]: 35% and 27% | Total Cell Count [3]: 527 and 403 | Population Membrane Permeable-Phenotype (%) [4]: 0% | Population Mitochondria Different-Phenotype (%) [4]: 100% and 89% | Population Normal (%) [4]: 66% and 93% | Population Pyknosed Nuclei (%) [4]: 0% and 19% | Population Tubulin-Different-Phenotype (%) [4]: 100% and 78% | Population Apoptotic (%) [5]: 35% and 51% | Population Fragmented Nuclei (%) [5]: 15% and 13% | Population Healthy Nuclei (%) [5]: 75% and 79% | Population Hoechst High Intensity Objects (%) [5]: 3% | Population Membrane Permeable-Phenotype (%) [5]: 0% | Population Mitochondria Different-Phenotype (%) [5]: 36% and 42% | Population Mitotic Cells (%) [5]: 65% and 48% | Population Normal (%) [5]: 96% | Population Pyknosed Nuclei (%) [5]: 8% and 6% | Population Tubulin-Different-Phenotype (%) [5]: 17% | Total Cell Count [5]: 744 and 547 | Population Apoptotic (%) [6]: 100% and 57% | Population Hoechst High Intensity Objects (%) [6]: 7% | Population Membrane Permeable-Phenotype (%) [6]: 0% | Population Mitochondria Different-Phenotype (%) [6]: 66% and 76% | Population Normal (%) [6]: 92% | Population Pyknosed Nuclei (%) [6]: 16% and 11% | Population Tubulin-Different-Phenotype (%) [6]: 66% and 74%
